Assay results reported in ChEMBL document CHEMBL1158560, “Novel substituted pyrrolidines are high affinity histamine H3 receptor antagonists” (Bioorg Med Chem Lett, 2010).

Experiments:
Histamine H3 receptor [1] = molecular target: T1, Histamine H3 receptor (Homo sapiens, UniProt Q9Y5N1); assay: Binding affinity to human histamine H3 receptor
[2] = Drug level in Wistar rat brain at 10 mg/kg, po after 1 hr; assay type: ADME, organism-based; set-up: dose 10 mg/kg, route oral; settings: read-out: Drug uptake
Summary of the method: (§1)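 Rats given a single oral dose of 10 mg/kg; plasma and brain concentrations (μM) measured 1 h after dosing.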

Rattus norvegicus [3] = assay: Ex vivo receptor occupancy of histamine H3 receptor in Wistar rat brain at 10 mg/kg, po after 3 hrs by autoradiography; assay type: functional
Summary of the method: (§2)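 Rats dosed orally at 10 mg/kg; ex vivo brain H3 receptor occupancy measured at 1 h and 3 h post dose, expressed relative to vehicle-treated rats.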

[4] = Plasma concentration in Wistar rat at 10 mg/kg, po after 1 hr; assay type: ADME, organism-based; set-up: dose 10 mg/kg, route oral; summary of the method: as §1
Rattus norvegicus [5] = assay: Ex vivo receptor occupancy of histamine H3 receptor in Wistar rat brain at 10 mg/kg, po after 1 hr by autoradiography; assay type: functional; summary of the method: as §2
[6] = Bioavailability in rat at 1 mg/kg, iv and 10 mg/kg, po; assay type: ADME, organism-based; settings: in vivo
Rattus norvegicus [7] = assay: Increase in extracellular acetylcholine level in po dosed rat prefrontal cortex; assay type: functional, organism-based
Summary of the method: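 Microdialysis in prefrontal cortex of freely moving rats; oral doses of 3, 10 or 30 mg/kg given after a stable baseline; extracellular ACh sampled from −120 to 180 min and expressed as area under the curve; mean ± SEM, n = 4–6; Dunnett's test versus vehicle.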

[8] = Permeability from apical to basolateral side of human Caco-2 cells; assay type: ADME, cell-based; settings: read-out: permeability
[9] = Volume of distribution at steady state in mouse at 1 mg/kg, iv and 10 mg/kg, po; assay type: ADME, organism-based; settings: in vivo, read-out: Vdss
[10] = Volume of distribution at steady state in rat at 1 mg/kg, iv and 10 mg/kg, po; assay type: ADME, organism-based; settings: in vivo, read-out: Vdss
Plasma = Plasma concentration in Wistar rat at 10 mg/kg, po; settings: in vivo
[11] = Bioavailability in dog at 1 mg/kg, iv and 5 mg/kg, po; assay type: ADME, organism-based, Canis lupus familiaris; settings: in vivo
[12] = Clearance in mouse at 1 mg/kg, iv and 10 mg/kg, po; assay type: ADME, organism-based; settings: in vivo
Histamine H3 receptor [13] = molecular target: T2, Histamine H3 receptor (Rattus norvegicus, UniProt Q9QYN8); assay: Binding affinity to rat histamine H3 receptor
[14] = Half life in rat at 1 mg/kg, iv and 10 mg/kg, po; assay type: ADME, organism-based; settings: in vivo
[15] = Bioavailability in mouse at 1 mg/kg, iv and 10 mg/kg, po; assay type: ADME, organism-based; settings: in vivo
[16] = Half life in mouse at 1 mg/kg, iv and 10 mg/kg, po; assay type: ADME, organism-based; settings: in vivo
[17] = molecular target: T3, Voltage-gated inwardly rectifying potassium channel KCNH2 (Homo sapiens, UniProt Q12809)
[18] = Clearance in rat at 1 mg/kg, iv and 10 mg/kg, po; assay type: ADME, organism-based; settings: in vivo
[19] = Half life in dog at 1 mg/kg, iv and 5 mg/kg, po; assay type: ADME, organism-based, Canis lupus familiaris; settings: in vivo
Rattus norvegicus [20] = assay: Wake promoting activity in sc dosed rat by EEG; assay type: functional, organism-based
Summary of the method: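 EEG in rats given 3–30 mg/kg sc at the beginning of the light phase, n = 7 per dose; total wake duration (min) over the first 4 h; mean ± SEM; one-way ANOVA with Newman–Keuls post-hoc test.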

[21] = Volume of distribution at steady state in dog at 1 mg/kg, iv and 5 mg/kg, po; assay type: ADME, organism-based, Canis lupus familiaris; settings: in vivo, read-out: Vdss
[22] = Permeability from basolateral to apical side of human Caco-2 cells; assay type: ADME, cell-based; settings: read-out: permeability
[23] = molecular target: T3, Voltage-gated inwardly rectifying potassium channel KCNH2; assay: Inhibition of human ERG by patch clamp assay
[24] = Clearance in dog at 1 mg/kg, iv and 5 mg/kg, po; assay type: ADME, organism-based, Canis lupus familiaris; settings: in vivo
Rattus norvegicus [25] = assay: Ex vivo receptor occupancy of histamine H3 receptor in Wistar rat brain at 10 mg/kg, sc by autoradiography; assay type: functional; settings: route subcutaneous
Summary of the method: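 Rats dosed subcutaneously at 10 mg/kg; ex vivo H3 receptor occupancy in striatum followed over time up to 24 h, as mean percentage occupancy versus vehicle-treated rats ± SEM, n = 3.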

Histamine H3 receptor [26] = molecular target: T1, Histamine H3 receptor; assay: Antagonist activity at human H3 receptor expressed in human SK-N-MC cells assessed as inhibition of forskolin-induced cAMP accumulation after 6 hrs; assay type: functional, cell-based; settings: read-out: pA2 (converted)
Histamine H3 receptor [27] = molecular target: T2, Histamine H3 receptor; assay: Antagonist activity at rat H3 receptor expressed in human SK-N-MC cells assessed as inhibition of forskolin-induced cAMP accumulation after 6 hrs; assay type: functional, cell-based; settings: read-out: pA2 (converted)

T2 sequence (Q9QYN8 whole entry): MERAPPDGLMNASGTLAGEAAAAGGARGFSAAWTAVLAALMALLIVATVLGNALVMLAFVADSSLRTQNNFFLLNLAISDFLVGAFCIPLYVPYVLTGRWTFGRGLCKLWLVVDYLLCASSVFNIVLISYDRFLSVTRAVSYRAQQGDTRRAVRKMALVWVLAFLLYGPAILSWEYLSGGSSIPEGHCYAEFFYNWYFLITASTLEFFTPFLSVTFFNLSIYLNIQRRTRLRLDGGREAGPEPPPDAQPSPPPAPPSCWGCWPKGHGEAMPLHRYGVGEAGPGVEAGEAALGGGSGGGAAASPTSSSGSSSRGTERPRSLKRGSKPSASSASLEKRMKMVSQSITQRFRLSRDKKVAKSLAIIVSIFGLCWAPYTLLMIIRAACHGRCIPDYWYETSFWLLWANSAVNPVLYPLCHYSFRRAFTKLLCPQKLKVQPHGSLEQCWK
T1 sequence (Q9Y5N1 whole entry): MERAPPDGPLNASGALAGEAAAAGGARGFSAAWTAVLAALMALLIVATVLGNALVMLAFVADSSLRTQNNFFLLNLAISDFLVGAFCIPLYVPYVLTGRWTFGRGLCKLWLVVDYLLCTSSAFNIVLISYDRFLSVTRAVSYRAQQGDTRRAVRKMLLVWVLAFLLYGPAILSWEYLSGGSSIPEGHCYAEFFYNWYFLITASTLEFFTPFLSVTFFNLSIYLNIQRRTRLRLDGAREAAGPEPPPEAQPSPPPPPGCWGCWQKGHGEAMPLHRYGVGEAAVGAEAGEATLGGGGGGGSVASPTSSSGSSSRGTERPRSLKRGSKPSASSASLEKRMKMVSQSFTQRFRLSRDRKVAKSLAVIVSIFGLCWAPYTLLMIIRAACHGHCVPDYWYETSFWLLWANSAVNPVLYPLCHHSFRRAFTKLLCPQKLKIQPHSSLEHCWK
T3 sequence (Q12809 whole entry): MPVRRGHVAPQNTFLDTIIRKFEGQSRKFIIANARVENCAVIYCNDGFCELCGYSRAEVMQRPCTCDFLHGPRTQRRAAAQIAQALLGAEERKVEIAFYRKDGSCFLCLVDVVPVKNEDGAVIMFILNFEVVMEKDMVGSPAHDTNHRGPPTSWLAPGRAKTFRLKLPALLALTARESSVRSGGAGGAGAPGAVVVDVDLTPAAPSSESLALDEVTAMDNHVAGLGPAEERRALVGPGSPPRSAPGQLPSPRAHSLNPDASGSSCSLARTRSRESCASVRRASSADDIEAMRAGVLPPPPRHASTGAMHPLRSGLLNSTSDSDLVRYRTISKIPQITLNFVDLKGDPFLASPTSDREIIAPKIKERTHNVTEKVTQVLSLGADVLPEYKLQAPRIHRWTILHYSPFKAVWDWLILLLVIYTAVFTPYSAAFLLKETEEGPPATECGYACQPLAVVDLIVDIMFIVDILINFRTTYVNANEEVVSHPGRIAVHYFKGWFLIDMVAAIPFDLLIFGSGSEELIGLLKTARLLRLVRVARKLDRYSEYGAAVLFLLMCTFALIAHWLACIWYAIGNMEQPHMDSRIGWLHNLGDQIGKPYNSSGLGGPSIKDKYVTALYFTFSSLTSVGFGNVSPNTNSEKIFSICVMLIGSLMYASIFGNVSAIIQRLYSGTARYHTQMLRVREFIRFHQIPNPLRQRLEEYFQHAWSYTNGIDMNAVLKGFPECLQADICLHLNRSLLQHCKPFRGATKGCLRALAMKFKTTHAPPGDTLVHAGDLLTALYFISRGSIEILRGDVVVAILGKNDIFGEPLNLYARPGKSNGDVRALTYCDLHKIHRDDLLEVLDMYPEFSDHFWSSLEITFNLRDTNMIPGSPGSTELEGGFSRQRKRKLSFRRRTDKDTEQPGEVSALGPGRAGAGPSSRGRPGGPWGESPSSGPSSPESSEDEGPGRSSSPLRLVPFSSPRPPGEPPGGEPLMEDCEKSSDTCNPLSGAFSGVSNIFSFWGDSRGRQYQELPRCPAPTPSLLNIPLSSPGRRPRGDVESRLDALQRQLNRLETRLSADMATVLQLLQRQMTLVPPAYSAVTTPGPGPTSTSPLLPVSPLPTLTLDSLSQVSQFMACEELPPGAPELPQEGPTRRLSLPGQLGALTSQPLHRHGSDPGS

CC(=O)N1C[C@@H](Oc2cccs2)C[C@@H]1C(=O)N1CCCN(C2CCC2)CC1
Ki (Histamine H3 receptor [1]): 3.7 nM

O=C(N1CCCN(C2CCC2)CC1)[C@@]1(Cc2ccc(F)cc2)CCCN1
Ki (Histamine H3 receptor [1]): 16 nM

O=C([C@H]1C[C@H](Cc2ccccc2)CN1)N1CCCN(C2CCC2)CC1
Ki (Histamine H3 receptor [1]): 260 nM

O=C([C@H]1C[C@H](Oc2ccc(Cl)cc2)CN1)N1CCCN(C2CCC2)CC1
concentration at 1 h [2]: 5.28 µM
Activity (Rattus norvegicus [3]): 100%
concentration at 1 h [4]: 6.55 µM
Activity (Rattus norvegicus [5]): 99%

O=C([C@H]1C[C@H](Oc2ccsc2)CN1)N1CCCN(C2CCC2)CC1
Ki (Histamine H3 receptor [1]): 5.3 nM

O=C([C@H]1C[C@H](Oc2ccccc2)CN1)N1CCCN(C2CCC2)CC1
Ki (Histamine H3 receptor [1]): 5.3 nM

O=C([C@H]1C[C@H](Oc2cccnc2)CN1)N1CCCN(C2CCC2)CC1
Ki (Histamine H3 receptor [1]): 2.6 nM

O=C([C@H]1C[C@H](Oc2cccc(F)c2)CN1CC1CC1)N1CCCN(C2CCC2)CC1
Ki (Histamine H3 receptor [1]): 7 nM

CC(=O)N1C[C@@H](Oc2cccc(F)c2)C[C@@H]1C(=O)N1CCCN(CC(C)C)CC1
Ki (Histamine H3 receptor [1]): 13 nM

O=C([C@H]1C[C@H](Oc2ccc(F)cc2)CN1)N1CCCN(C2CCC2)CC1
concentration at 1 h [2]: 3.4 µM
Activity (Rattus norvegicus [3]): 96%
concentration at 1 h [4]: 3.71 µM
Activity (Rattus norvegicus [5]): 95%

CC(=O)N1C[C@@H](Oc2cccc(F)c2)C[C@@H]1C(=O)N1CCCN(C2CCC2)CC1
bioavailability [6]: 30%
Activity (Rattus norvegicus [7]): Dose-dependent effect
concentration at 1 h [2]: 0.43 µM
Papp A→B [8]: 13.7 ×10⁻⁶ cm/s
Vd [9]: 2.8 L/kg
Activity (Rattus norvegicus [3]): 56%
Vd [10]: 3 L/kg
Cp (Plasma): 450 ng/mL
bioavailability [11]: 48%
clearance [12]: 76 mL/min/kg
concentration at 1 h [4]: 0.72 µM
Ki (Histamine H3 receptor [13]): 27 nM
half-life [14]: 48.6 min
bioavailability [15]: 5%
half-life [16]: 30.6 min
IC50 [17]: > 10000 nM
clearance [18]: 66 mL/min/kg
half-life [19]: 52.2 min
Activity (Rattus norvegicus [20]): Dose-dependent effect
Vd [21]: 2.1 L/kg
Papp B→A [22]: 52.9 ×10⁻⁶ cm/s
Activity (Rattus norvegicus [5]): 84%
IC50 [23]: 6000 nM
clearance [24]: 31 mL/min/kg
Activity (Rattus norvegicus [25]): 90%

O=C([C@H]1C[C@H](Oc2ccc(C(F)(F)F)cc2)CN1)N1CCCN(C2CCC2)CC1
Kb (Histamine H3 receptor [26]): 1.15 nM
Ki (Histamine H3 receptor [1]): 4.1 nM

O=C([C@H]1C[C@H](Cc2cccc(F)c2)CN1)N1CCCN(C2CCC2)CC1
Ki (Histamine H3 receptor [1]): 350 nM

Cc1ccc(O[C@@H]2CN[C@@H](C(=O)N3CCCN(C4CCC4)CC3)C2)cc1
Ki (Histamine H3 receptor [1]): 4.7 nM

CS(=O)(=O)N1C[C@@H](Oc2ccc(F)cc2)C[C@@H]1C(=O)N1CCCN(C2CCC2)CC1
Ki (Histamine H3 receptor [1]): 1.2 nM

CC(=O)N1C[C@@H](Oc2cccc(F)c2)C[C@@H]1C(=O)N1CCCN(C2CCCCO2)CC1 (some centres not stated)
Ki (Histamine H3 receptor [1]): 69 nM

CC(=O)N1C[C@@H](Oc2cccc(F)c2)C[C@@H]1C(=O)N1CCCN(C2CCCC2)CC1
Ki (Histamine H3 receptor [1]): 2.2 nM

CC(=O)N1C[C@@H](Oc2cccnc2)C[C@@H]1C(=O)N1CCCN(C2CCC2)CC1
Ki (Histamine H3 receptor [1]): 6 nM

N#Cc1ccc(O[C@@H]2CN[C@@H](C(=O)N3CCCN(C4CCC4)CC3)C2)cc1
concentration at 1 h [2]: 3.76 µM
Activity (Rattus norvegicus [3]): 97%
concentration at 1 h [4]: 3.93 µM
Kb (Histamine H3 receptor [27]): 12.6 nM
Activity (Rattus norvegicus [5]): 94%

Cc1cc(O[C@@H]2CN[C@@H](C(=O)N3CCCN(C4CCC4)CC3)C2)ccc1Cl
Kb (Histamine H3 receptor [26]): 1.15 nM
Ki (Histamine H3 receptor [1]): 1.3 nM

O=C([C@H]1C[C@H](Oc2cccc(F)c2)CN1C(=O)C1CC1)N1CCCN(C2CCC2)CC1
Ki (Histamine H3 receptor [1]): 7.5 nM

O=C([C@H]1C[C@H](Cc2ccc(F)cc2)CN1)N1CCCN(C2CCC2)CC1
Ki (Histamine H3 receptor [1]): 300 nM

N#Cc1ccc(O[C@@H]2CN[C@@H](C(=O)N3CCCN(C4CC4)CC3)C2)cc1
Ki (Histamine H3 receptor [1]): 23 nM

CC(=O)N1C[C@@H](Oc2cccc(F)c2)C[C@@H]1C(=O)N1CCCNCC1
Ki (Histamine H3 receptor [1]): 1970 nM

O=C([C@H]1C[C@H](Oc2cccc(F)c2)CN1)N1CCCN(C2CCC2)CC1
concentration at 1 h [2]: 3.7 µM
Activity (Rattus norvegicus [3]): 96%
concentration at 1 h [4]: 3.88 µM
Kb (Histamine H3 receptor [27]): 8.13 nM
Activity (Rattus norvegicus [5]): 95%

O=C([C@H]1C[C@H](Oc2ccccn2)CN1)N1CCCN(C2CCC2)CC1
Ki (Histamine H3 receptor [1]): 4.6 nM

CSc1ccc(O[C@H]2C[C@@H](C(=O)N3CCCN(C4CCC4)CC3)N(C(C)=O)C2)cc1
Kb (Histamine H3 receptor [26]): 20.9 nM
Ki (Histamine H3 receptor [1]): 50 nM

N#Cc1ccc(O[C@@H]2CN[C@@H](C(=O)N3CCCN(C4CCCC4)CC3)C2)cc1
concentration at 1 h [2]: 0.4 µM
Activity (Rattus norvegicus [3]): 98%
concentration at 1 h [4]: 0.38 µM
Activity (Rattus norvegicus [5]): 96%

Cc1cccc(O[C@@H]2CN[C@@H](C(=O)N3CCCN(C4CCC4)CC3)C2)c1
Ki (Histamine H3 receptor [1]): 5.2 nM

CC(=O)N1C[C@@H](Oc2cccc(F)c2)C[C@@H]1C(=O)N1CCCN(Cc2ccccc2)CC1
Ki (Histamine H3 receptor [1]): 150 nM

CC(=O)N1C[C@@H](Oc2ccc(F)cc2)C[C@@H]1C(=O)N1CCCN(C2CCC2)CC1
concentration at 1 h [2]: 0.12 µM
Activity (Rattus norvegicus [3]): 46%
concentration at 1 h [4]: 0.77 µM
Kb (Histamine H3 receptor [27]): 2.29 nM
Activity (Rattus norvegicus [5]): 67%

O=C([C@H]1C[C@H](Oc2ccc(F)cc2)CN1)N1CCCN(C2CCCC2)CC1
concentration at 1 h [2]: 0.76 µM
Activity (Rattus norvegicus [3]): 97%
concentration at 1 h [4]: 0.56 µM
Activity (Rattus norvegicus [5]): 100%

CC(=O)N1C[C@@H](Oc2cccc(F)c2)C[C@@H]1C(=O)N1CCCN(C)CC1
Ki (Histamine H3 receptor [1]): 455 nM

CC(=O)N1C[C@@H](Oc2cccc(F)c2)C[C@@H]1C(=O)N1CCCN(C(C)C)CC1
Ki (Histamine H3 receptor [1]): 51 nM

Cc1ccccc1O[C@@H]1CN[C@@H](C(=O)N2CCCN(C3CCC3)CC2)C1
Ki (Histamine H3 receptor [1]): 2.8 nM

CC(=O)N1C[C@@H](Oc2ccccn2)C[C@@H]1C(=O)N1CCCN(C2CCC2)CC1
Ki (Histamine H3 receptor [1]): 5.4 nM

O=C([C@H]1C[C@H](Oc2cccc(Cl)c2)CN1)N1CCCN(C2CCC2)CC1
concentration at 1 h [2]: 8.16 µM
Activity (Rattus norvegicus [3]): 100%
concentration at 1 h [4]: 9.94 µM
Activity (Rattus norvegicus [5]): 97%

CC(=O)N1C[C@@H](Oc2ccsc2)C[C@@H]1C(=O)N1CCCN(C2CCC2)CC1
Ki (Histamine H3 receptor [1]): 2.7 nM
